Screening results: PubChem BioAssay, several laboratories
SENP1 inh: human SENP1 catalytic domain inhibitors, primary screen, biochemical, FRET, uHTS; Sentrin-specific protease 1 (Homo sapiens), Q9P0U3; recombinant SENP1 catalytic domain, CyPet-SUMO1-YPet FRET cleavage; inhibition, % at 10 µM; actives 0.21% (n = 360,000); AID 624204, 2012;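 active = inhibition at least 30% at 10 µM, raw YFP signal under a set limit, fluorescence ratio 0.5 to 1.5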;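 also: 0% = enzyme with DMSO and 100% = no enzyme wells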
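Assay system – human recombinant His6-tagged SENP1 catalytic domain enzyme · Input – SENP1 enzyme, 20 pM final · Buffer or medium – Tris pH 8 buffer plus EDTA, NaCl, BME, BSA, NP40, catalase · Schedule – 50 min reaction at room temperature · Technique – FRET read of cyan and yellow fluorescence · Control set – no-enzyme wells low, DMSO-plus-enzyme wells high control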
SENP6 block: SENP6 protease inhibitors, primary screen, biochemical, luminescence, uHTS. Sentrin-specific protease 6 (Homo sapiens), Q9GZR1. AID 2599, 2010. actives 1.8% (n = 330,000). inhibition, % at 10 µM. Recombinant SENP6 catalytic domain, aminoluciferin luminescence;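 active = inhibition above about 50% at the single tested dose, limit read from the data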;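 also: plate controls were DMSO wells with enzyme for no effect and DMSO wells lacking enzyme for full effect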
SENP8 block-1: human SENP8 protease inhibitors, primary screen, biochemical, fluorescence, Nedd8 protein substrate, uHTS | Sentrin-specific protease 8 (Homo sapiens), Q96LD8 | inhibition, % at 20 µM | actives 0.64% (n = 360,000) | recombinant SENP8; in the data active = inhibition mostly above about 40%, no sharp cut-off; inactive = mostly below about 27%
Target sequence (Q96LD8 whole entry, looked up): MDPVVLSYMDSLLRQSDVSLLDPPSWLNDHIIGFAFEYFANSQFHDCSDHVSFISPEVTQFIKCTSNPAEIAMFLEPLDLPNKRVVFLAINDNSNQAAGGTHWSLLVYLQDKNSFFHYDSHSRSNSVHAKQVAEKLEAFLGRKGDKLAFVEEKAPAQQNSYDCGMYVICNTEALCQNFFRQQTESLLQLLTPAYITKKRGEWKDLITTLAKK
SENP7 block: SENP7 protease inhibitors, primary screen, biochemical, luminescence, uHTS; Sentrin-specific protease 7 (Homo sapiens), Q9BQF6; recombinant SENP7, Z-RLRGG-aminoluciferin luminescence, 40 min; inhibition, % at 5 µM; actives 1.5% (n = 330,000); AID 434973, 2010;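 active = inhibition above about 50% at the single test dose, limit read from the data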;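 also: plate controls were DMSO with enzyme for no effect and no enzyme buffer wells for full effect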
HSP90 refold inh: HSP90 inhibitors, primary screen, cell lysate, luminescence | inhibition, % at 5.6 µM | actives 0.91% (n = 290,000) | Rabbit reticulocyte lysate, luciferase refolding luminescence, 3 h | AID 1789, 2009;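 active = inhibition above the screen-wide mean plus 3 SD, computed separately per campaign, cut at about 16% in these data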;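 also: 0% = DMSO wells and 100% = 60 µM geldanamycin wells; inhibitors lower the luminescence because luciferase stays unfolded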
SENP8 block-2: SENP8 protease inhibitors, primary screen, biochemical, luminescence; purified SENP8, Z-RLRGG-aminoluciferin cleavage; inhibition, % at 10 µM; actives 1.2% (n = 330,000); in the data active = inhibition above about 50%
SENP8 confirm: SENP8 protease inhibitors, retest, confirmation, biochemical, luminescence, single concentration; shares compounds with SENP7 block; Recombinant SENP8, Z-RLRGG-aminoluciferin luminescence, 60 min; inhibition, % at 12.5 µM; actives 40% (n = 6,200); AID 488912, 2010;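 active = mean inhibition across replicates above about 50%, limit read from the data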
SENP6 conf: SENP6 protease inhibitors, confirmation, biochemical, luminescence, single concentration. recombinant SENP6, Z-RLRGG-aminoluciferin luminescence. AID 488915, 2010. shares compounds with SENP7 block. actives 58% (n = 6,200). inhibition, % at 12.5 µM
SENP7 confirm: SENP7 protease inhibitors, retest, confirmation, biochemical, luminescence, single concentration; recombinant SENP7, Z-RLRGG-aminoluciferin luminescence, 40 min; AID 488917, 2010; actives 69% (n = 6,200); shares compounds with SENP7 block; inhibition, % at 12.5 µM
Casp3 SENP sel: caspase-3 protease inhibitors, confirmation, selectivity assay for SENP inhibitor project, biochemical, single concentration; purified caspase-3, Z-DEVD-aminoluciferin luminescence, 60 min; inhibition, % at 12.5 µM; shares compounds with SENP7 block; actives 60% (n = 6,200);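 active = mean inhibition above about 50%, limit read from the data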;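 also: plate controls were enzyme with DMSO for no effect and wells without caspase-3 for full effect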
Target sequence (P42574 28-227 limits assumed): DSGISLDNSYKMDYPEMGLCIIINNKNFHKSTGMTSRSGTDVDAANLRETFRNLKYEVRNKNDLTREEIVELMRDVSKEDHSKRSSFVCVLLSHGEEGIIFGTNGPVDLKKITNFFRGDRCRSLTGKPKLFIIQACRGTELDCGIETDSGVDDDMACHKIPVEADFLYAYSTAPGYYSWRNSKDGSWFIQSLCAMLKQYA
Luc interf: luminescence interference (SENP counter-screen); Pre-incubated SENP8/Z-RLRGG-aminoluciferin, luciferase luminescence interference; AID 488919; shares compounds with SENP7 block; inhibition, % at 12.5 µM; actives 39% (n = 6,200);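 active = mean inhibition above about 50% when retested at one dose, limit read from the data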;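 also: plate controls were DMSO wells with completed reaction for no effect and substrate without enzyme for full effect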
The depositor's hits bear a star; / = not tested or not shown. Compounds with a hit are over-represented: about 2.9% of the library has one in this group of screens.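 The calls were made as follows, unless noted: active = mean inhibition above about 50% in the one-dose retest (limit read from the data); inactive = the rest.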

SMILES	SENP1 inh	SENP6 block	SENP8 block-1	SENP7 block	HSP90 refold inh	SENP8 block-2	SENP8 confirm	SENP6 conf	SENP7 confirm	Casp3 SENP sel	Luc interf
CS/C(Nc1cc(Cl)ccc1Cl)=C(/C#N)C(=O)c1ccco1	-7	97*	11	89*	2	94*	92*	94*	98*	91*	97*
O=C(Nc1ccc(OC(F)(F)F)cc1)c1[nH]ncc1[N+](=O)[O-]	0	72*	1	32	2	56*	70*	68*	88*	59*	70*
Cc1ccn(C(=O)c2ccc(NC(=O)C3CC3)cc2)n1	2	6	-12	2	-1	-8	/	/	/	/	/
Cn1cc(Cl)c(C(=O)N/N=C/c2ccc3c4c(cccc24)CC3)n1	-1	40	-380	53*	4	33	-7	2	20	13	1
O=C(CCCN1C(=O)/C(=C/c2ccccc2Cl)SC1=S)Nc1cccnc1	3	36	18	51*	9	47	0	48	14	24	6
O=C(/C=C\Nc1ccc(Br)cc1)c1cccnc1	-29	83*	-383	66*	-6	57*	66*	64*	83*	71*	41
O=C(CSc1nnc(-c2cccnc2)n1Cc1ccco1)NCc1ccc2c(c1)OCO2	-11	-7	15	59*	-6	4	-9	-6	-11	-1	2
Cc1[nH]c(=O)c(Cc2ccccc2)c(O)c1C#N	3	-13	13	3	/	-5	/	/	/	/	/
Cc1cc2nc(-c3ccccc3O)[nH]c2cc1C	-63	/	-495	/	/	/	/	/	/	/	/
COC(=O)c1ccc(N/C=C\C(=O)c2ccc3c(c2)OCO3)cc1	-69	-6	-406	-8	1	-4	/	/	/	/	/
CC1CCN(C2=C(NS(=O)(=O)c3ccc(Cl)cc3)C(=O)c3ccccc3C2=O)CC1	1	63*	33	14	3	5	4	6	6	10	0
C=CCOc1ccc(/C=C2\SC(=S)N(N3CCOCC3)C2=O)cc1	0	15	30	5	0	5	/	/	/	/	/
COc1cccc(NC(=O)COc2ccccc2C(N)=O)c1	2	65*	14	39	0	38	30	27	71*	75*	52*
CCOc1ccc(C(=O)Nc2ccccc2C(=O)O)cc1	2	61*	8	16	7	31	77*	72*	94*	85*	78*
Cc1ccc(-c2nc3cc(N)ccc3o2)cc1Br	7	93*	-307	91*	-2	87*	2	91*	101*	74*	28
CCCCCCN1CCN(C2CN(Cc3ccc([N+](=O)[O-])cc3)S(=O)(=O)C2)CC1 (stereo not given)	1	/	7	/	/	/	/	/	/	/	/
CCC1(c2ccc(Cl)cc2)NC(=O)N(Cc2ccc(C(=O)OC)cc2)C1=O (stereo not given)	1	12	2	6	1	-1	/	/	/	/	/
COc1cccc(NC(=O)Nc2nc(SC)ns2)c1	1	90*	20	77*	-2	82*	76*	77*	96*	76*	86*
Cc1nnc(NC(=O)Nc2cccc(Cl)c2)s1	0	57*	9	47	-3	26	31	52*	62*	56*	15
O=C(c1cccs1)N1C[C@H](n2cc(C3CC3)nn2)[C@@H](O)C[C@@H]1c1ccc(Cl)cc1	0	/	9	/	/	/	/	/	/	/	/
N#Cc1ccccc1COC(=O)c1ccc2c(c1)OCCO2	3	61*	5	28	/	31	59*	52*	78*	43	37
CCS(=O)(=O)c1ccc2oc(Nc3ccccc3Cl)nc2c1	-1	95*	10	92*	4	91*	74*	92*	99*	94*	26
Cc1ccc(N=Cc2c(C)[nH]n(-c3nc4ccccc4[nH]3)c2=O)cc1	-17	94*	14	95*	0	86*	88*	55*	94*	95*	90*
O=c1oc(/C=C/c2ccccc2)nc2sc3c(c12)CCC3	-22	65*	22	5	-2	21	-20	-20	-4	17	-5
Cc1cc2nc(C)c(Cl)c(=O)n2[nH]1	1	0	-26	-7	0	-3	/	/	/	/	/
SMILES	SENP1 inh	SENP6 block	SENP8 block-1	SENP7 block	HSP90 refold inh	SENP8 block-2	SENP8 confirm	SENP6 conf	SENP7 confirm	Casp3 SENP sel	Luc interf
CC(C)(C)c1ccc(C(=O)NNc2cc(N3CCOCC3)nc(N3CCOCC3)n2)cc1	-5	45	10	31	-2	3	/	/	/	/	/
CCCOc1ccc(CSc2nc3ccccc3[nH]2)cc1	2	91*	16	95*	-2	88*	92*	97*	102*	88*	58*
CCC(=O)N1CCCC1(C)C(=O)Nc1ccc2nc(C)ccc2c1 (stereo not given)	-2	/	-60	/	/	/	/	/	/	/	/
O=C1[C@H]2[C@@H](c3ccccc3)N[C@]3(CCCN(Cc4ccc(Br)cc4)C3=O)[C@H]2C(=O)N1Cc1ccccc1	2	/	6	/	/	/	/	/	/	/	/
COc1ccccc1CNC(=O)c1c(N)n(CCCN2CCOCC2)c2nc3ccccc3nc12	-22	/	-291	/	3	/	/	/	/	/	/
O=C(Nc1ccc2c(c1)OCO2)c1ccccc1	0	62*	11	55*	9	41	50	47	81*	81*	61*
Cc1ccc(NC(=O)Nc2ccon2)cc1	1	6	17	11	5	-2	/	/	/	/	/
